Data on seven compounds can be found in ChEMBL document CHEMBL1124026, “Nitrosoimidazoles: highly bactericidal analogues of 5-nitroimidazole drugs” (J Med Chem, 1988).

The subject of one series is Clostridium perfringens. Put plainly: Minimum inhibitory concentration measured against Clostridium perfringens strain. Type of series: functional. The gist of the method:
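Twofold serial dilutions in BHIS medium with 5% Me2SO; each well inoculated with stationary-phase bacterial suspension (10^7 cfu/mL). Plates incubated anaerobically at 37 °C in Gaspak jars; growth scored after 17 h.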

Series [1] has as its system Escherichia coli. In words: Minimum inhibitory concentration measured against Escherichia coli AB1157 strain (Uvr+ Rec+). Type of series: functional. In a few lines:
(§1)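 Compounds serially diluted 2-fold in BHIS medium containing 5% Me2SO. Each well inoculated with bacteria from a stationary-phase culture, suspension at 10^7 cfu/mL. Incubated anaerobically at 37 °C in Gaspak jars; growth read after 17 h.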

Series [2] relates to Escherichia coli. Put plainly: Minimum inhibitory concentration measured against Escherichia coli AB1885 strain (UvrB- Rec+). Type of series: functional. The gist of the method: as §1
In series [3] the test system is Escherichia coli. Put plainly: Minimum inhibitory concentration measured against Escherichia coli EE128 strain (Uvr+ RecA-). The series is classed as functional. The gist of the method: as §1
For series [4], the system named is Escherichia coli. In words: Minimum inhibitory concentration measured against Escherichia coli EE349 strain (UvrB- Rec+). The series is classed as functional. In a few lines:
as §1

Series [5] relates to Escherichia coli. In words: Minimum inhibitory concentration measured against Escherichia coli SR58 strain (RecA- UvrB-). Type of series: functional. In a few lines:
as §1

The subject of the next series is Bacteroides fragilis. In words: Minimum inhibitory concentration measured against Bacteroides fragilis strain. Type of series: functional. In a few lines: as §1
Series [6] can be described thus: Half-life measured in 0.1 M KPO4 buffer at PH 7. As to conditions: 0.1 M potassium phosphate buffer. The series is classed as ADME. The gist of the method: (§2)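 Decay followed as loss of UV absorbance at each compound's absorbance maximum in 0.1 M potassium phosphate, pH 7.0, 0.05–1.0 mM compound. Decay first order; half-life taken as time to 50% absorbance loss, from linear regression, given as mean ± standard deviation.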

Series [7] is described as follows: Half-life measured in BHI spent medium. The series is classed as ADME. The gist of the method: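 Spent BHI medium prepared by removing E. coli by centrifugation and filtration after maximal logarithmic growth. Compound at 0.05–1.0 mM; UV absorbance at its maximum followed. First-order half-life (time to 50% absorbance loss) from linear regression, mean ± standard deviation.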

The nature of series [8]: Half-life measured on Bacteroides fragilis in BHIS medium. Type of series: ADME, organism-based. As to conditions: Bacteroides fragilis culture.
Series [9] is described as follows: Half-life measured on Escherichia coli SR58 in BHI medium; value ranges from 3-4. Type of series: ADME, organism-based. As to conditions: Escherichia coli SR58 culture.
Series [10] can be described thus: Half-life measured on Escherichia coli SR58 in BHI medium; value ranges from 1-3. Type of series: ADME, organism-based. As to conditions: Escherichia coli SR58 culture.
Series [11] in a line: Half-life measured in 0.1 M KPO4 buffer atPH 7. Type of series: ADME. As to conditions: 0.1 M potassium phosphate buffer, pH 7. In a few lines: as §2
The nature of series [12]: Half-life measured on Escherichia coli SR58 in BHI medium; value ranges from 4-6. Type of series: ADME, organism-based. The conditions noted are these: Escherichia coli SR58 culture.

In brackets after ≈: the same amount, converted by molar mass.

What is called MIC is the lowest concentration that inhibits growth of the organism. A higher MIC goes with weaker potency. As for `Cn1cnc(-c2ccccc2)c1[N+](=O)[O-]`, the MIC in the series on Clostridium perfringens is 15 µM (≈ 3.05 µg/mL); in the series on Escherichia coli [1] it was greater than 500 µM; in the series on Escherichia coli [2] it was greater than 500 µM; against Escherichia coli [3], 30 µM (≈ 6.1 µg/mL); against Escherichia coli [4] it was 100 µM (≈ 20.3 µg/mL); with Escherichia coli [5], 8 µM (≈ 1.63 µg/mL). For the same compound, the MIC in the series with Bacteroides fragilis was less than 2 µM.

Consider `O=[N+]([O-])c1[nH]cnc1-c1ccccc1`, for which the MIC is 250 µM (≈ 47.3 µg/mL) in the series with Clostridium perfringens; greater than 500 µM against Escherichia coli [1]; greater than 500 µM against Escherichia coli [2]; 130 µM (≈ 24.6 µg/mL) against Escherichia coli [5]; 30 µM (≈ 5.68 µg/mL) against Bacteroides fragilis.

As for `Cc1ncc([N+](=O)[O-])n1CCO` [METRONIDAZOLE], the minimal inhibitory concentration (MIC) in the series with Clostridium perfringens was 13 µM (≈ 2.23 µg/mL); against Escherichia coli [1] it was greater than 500 µM; with Escherichia coli [2], greater than 500 µM; in the series with Escherichia coli [3] it was 600 µM (≈ 103 µg/mL); with Escherichia coli [4] it was greater than 600 µM; against Escherichia coli [5], 100 µM (≈ 17.1 µg/mL). The minimum inhibitory concentration (MIC) in the series on Bacteroides fragilis came out at 6 µM (≈ 1.03 µg/mL).

A word on the half-life: it is the time in which the quantity being followed falls by half. On to `Cn1cnc(-c2ccccc2)c1N=O`, for which the half-life in series [6] was 540 min; in series [7], 40 min; in series [8], less than 2 min; in series [9], 3 min.

For `O=Nc1[nH]cnc1-c1ccccc1`, the figures for the half-life in series [6], in series [8] and in series [10] were 330 min, less than 2 min and 1 min, respectively.

As to `Cn1cnc([N+](=O)[O-])c1-c1ccccc1`, the MIC with Clostridium perfringens was greater than 500 µM; in the series with Escherichia coli [1], greater than 500 µM; in the series with Escherichia coli [2], greater than 500 µM; against Escherichia coli [3], greater than 500 µM; against Escherichia coli [4], no less than 500 µM; with Escherichia coli [5], 500 µM (≈ 102 µg/mL). The same compound had a minimum inhibitory concentration (MIC) against Bacteroides fragilis of 500 µM (≈ 102 µg/mL).

Regarding `Cn1cnc(N=O)c1-c1ccccc1`, the half-life in series [11] is greater than 600 min; in [7], 160 min; in [8] it was less than 2 min; in series [12], 4 min.
